This note sets out measurements from ChEMBL document CHEMBL4513216, “Probing the Open Global Health Chemical Diversity Library for Multistage-Active Starting Points for Next-Generation Antimalarials” (ACS Infect Dis, 2020).

The series in a line: Toxicity liver stage against HepG2, at 10uM. As to conditions: human, HepG2-A16-CD81EGFP cells; read-out: INHIBITION
Further details: test concentration 10 uM, cell line HepG2-A16-CD81EGFP. The class given is cell-based. The method in brief:
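Uninfected HepG2-A16-CD81EGFP cells, 3 × 10^3 per well, 1536-well, plated on prespotted compound at 10 μM final, parasite-free screening media added to match infected plates; puromycin 10 μM positive, DMSO 0.5% negative; run in parallel with 48 h PbLuc assay at 37 °C, 5% CO2; viability by CellTiter-Glo luminescence, normalized to controls.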
Regarding `FC(F)(F)c1ccc(CN2CCN(Cc3cscn3)CC2)cc1`, the cytotoxicity at 10 µM is -4.94%.

For the compound `Cn1cc(Br)c(=O)c(NS(=O)(=O)c2cc(F)ccc2Cl)c1`, the cytotoxicity at 10 µM was -11%.

Take `COCCOCC(=O)N1C[C@@H]2CC[C@H](Oc3ccccc3Cl)[C@@H]2C1`: the cytotoxicity at 10 µM was -10.9%.

On to `Cc1nc(C(C)C)sc1C(=O)NCCNc1ncccc1C#N`, for which the cytotoxicity at 10 µM is -2.55%.

On to `NC(=O)C1CCCN1Cc1cccc(NC(=O)c2cccs2)c1` (configuration not stated), for which the cytotoxicity at 10 µM is -12.7%.

As to `O=C(CN1CCOCS1(=O)=O)NCCc1ccc(Cl)cc1`, the cytotoxicity at 10 µM is -5.14%.

Consider `CC(Cc1ccc(C(F)(F)F)cc1)C(=O)N1CCCS1(=O)=O` (configuration not stated), for which the cytotoxicity at 10 µM was -1.01%.

As to `Cc1ccc(C)c2c(O)cc(CNCC(=O)N3CCCC3)nc12`, the cytotoxicity at 10 µM is -12.4%.

On to `O=C(O)c1cn(CC2CCCN(c3nc4ccccc4s3)C2)nn1` (configuration not stated), for which the cytotoxicity at 10 µM is -12.2%.

As to `O=C(c1cncs1)N1CCC(c2cnccn2)CC1`, the cytotoxicity at 10 µM is -23.2%.

In the case of `CCc1nc(C2CCCN2c2ncc(Br)cn2)no1` (configuration not stated), the cytotoxicity at 10 µM is -0.36%.

Turning to `Cc1cnn(CC2CCCN2C(=O)Cc2cn3ccsc3n2)c1` (configuration not stated), the cytotoxicity at 10 µM was -10.1%.

`Cn1cc(C(=O)N2CC[C@@H]3[C@@H]2CCN3Cc2ccncc2)cn1`: the cytotoxicity at 10 µM is -75.3%.

For the compound `CCCN1CCC(CC(=O)NCc2cc(C)nn2C)CC1`, the cytotoxicity at 10 µM is -12.4%.

With `Cc1cc(-c2cccnc2)nc(C2CCCN2S(C)(=O)=O)n1` (configuration not stated), the cytotoxicity at 10 µM was found to be 4.36%.

With `COc1ccc(-c2n[nH]c(C)c2CC(=O)NCC2CCCO2)cc1` (configuration not stated), the cytotoxicity at 10 µM is -11.6%.

For `CCNC(=O)CNC(=O)c1ccn(S(=O)(=O)c2ccc(C)cc2)c1`, the cytotoxicity at 10 µM is -5.73%.

In the case of `CN1CCC2(CC1)C(=O)N(c1cccnc1)c1ccc(F)cc12`, the cytotoxicity at 10 µM stood at 3.65%.

For the compound `Cc1ncnc(NCC(C)N(C)c2ccccc2)c1C` (configuration not stated), the cytotoxicity at 10 µM amounted to 60.3%.

Regarding `CCCc1c(C2CCOC(C)(C)C2)nc(N)c(C#N)c1-c1cnn(C)c1` (configuration not stated), the cytotoxicity at 10 µM was -3.22%.

On to `CCOCc1nc(-c2ccc(F)cc2Cl)n(C2CCN(C)CC2)n1`, for which the cytotoxicity at 10 µM amounted to 0.0453%.

Regarding `Cc1cc(N(C)C)nc(N(C)Cc2csc(C)n2)n1`, the cytotoxicity at 10 µM is 7.06%.

With `Cc1ccc(CNC2CCc3nc(C(C)C)nn3C2)o1` (configuration not stated), the cytotoxicity at 10 µM was -1.85%.

Take `Cc1n[nH]c(C2CN(C(=O)c3cc4c(s3)CCCC4)CCO2)n1` (configuration not stated): the cytotoxicity at 10 µM was -14.9%.

`CN(Cc1cc(F)ccc1F)CC(C)(CO)CO`: the cytotoxicity at 10 µM is -5.38%.

For `Cc1c(C(=O)N2CCCC2c2cnn(C)c2)cnn1-c1ccccc1` (configuration not stated), the cytotoxicity at 10 µM is -23.7%.

As for `CCS(=O)(=O)NCc1cccnc1N1CCCC(O)C1` (configuration not stated), the cytotoxicity at 10 µM is 1.91%.

With `O=C(c1cc(F)ccc1F)C1CCN(C(=O)c2ccco2)CC1`, the cytotoxicity at 10 µM turned out to be 3.15%.

In the case of `Cc1ccc(NC(=O)CNC(C)Cc2ccsc2)cc1F` (configuration not stated), the cytotoxicity at 10 µM is 9.17%.

In the case of `CN(C)c1ncccc1C(=O)N1CCCC1Cn1cccn1` (configuration not stated), the cytotoxicity at 10 µM was -2.83%.

With `O=C(c1ccncc1)N1CCc2[nH]nc(Nc3ccccc3)c2C1`, the cytotoxicity at 10 µM is 3.13%.

Regarding `O=C(NCCCn1cccn1)N1CCCC1c1ccsc1` (configuration not stated), the cytotoxicity at 10 µM was -7.86%.

As for `COc1ccc(CN2CCC[C@@H]3CN(C(=O)c4ccco4)C[C@@H]32)cc1`, the cytotoxicity at 10 µM was 1.44%.

On to `CN(Cc1ccco1)C(=O)C1CSCN1C(=O)c1cccs1` (configuration not stated), for which the cytotoxicity at 10 µM is -7.81%.

Take `CCNC(=O)NC(=O)CNc1cc(C(=O)OC)cc(C(F)(F)F)c1`: the cytotoxicity at 10 µM was -7.03%.

On to `CCn1c(CN(C)C)nnc1C1CCN(c2ccnc(C)c2)CC1`, for which the cytotoxicity at 10 µM stood at 14.9%.

`CSCCC(NC(N)=O)C(=O)NCc1c(C)nn(-c2ccccc2)c1C` (configuration not stated): the cytotoxicity at 10 µM amounted to 8.15%.

Consider `Cc1ccc(C(C)NC(=O)Cc2c(C)nc3c(c2C)c(=O)[nH]n3C)o1` (configuration not stated), for which the cytotoxicity at 10 µM is -16.3%.

Take `O=S1(=O)CCN(c2nc(C3CC3)ns2)CC1`: the cytotoxicity at 10 µM stood at 2.37%.

On to `O=C(Cc1ccccc1)N1CCN(CC(O)c2ccc(F)cc2)CC1` (configuration not stated), for which the cytotoxicity at 10 µM is -13.8%.

As for `O=C(CCc1cc2n(n1)CCCNC2)N1CCSCC1`, the cytotoxicity at 10 µM was 8.55%.

Consider `NC(=O)CN1C(=O)CO[C@H]2CN(Cc3ccc(C(F)(F)F)cc3)C[C@H]21`, for which the cytotoxicity at 10 µM is 0.523%.

Regarding `N#Cc1ccc(N2CCC3(CC2)CC(OCc2cccnc2)CO3)cc1` (configuration not stated), the cytotoxicity at 10 µM amounted to 38.8%.

For the compound `CCCn1nccc1NC(=O)CN1CCc2c(nc(C(C)C)n2C)C1`, the cytotoxicity at 10 µM was 4.02%.

On to `Cc1ccc(O)c(C(=O)NCCCS(=O)(=O)Cc2ccccc2)c1`, for which the cytotoxicity at 10 µM was determined as 33.6%.

Turning to `CCOC1CC2(CCN(Cc3cccn3C)CC2)C1`, the cytotoxicity at 10 µM was -149%.

For `COCCN1CCC(CNC(=O)C2(NC(C)=O)CCCCC2)CC1`, the cytotoxicity at 10 µM amounted to 5.46%.

Turning to `Cc1cccc(N2CCN(CCNC(=O)c3ccnn3C)CC2)c1`, the cytotoxicity at 10 µM came out at 10.4%.

For `CCn1cnnc1CCNC(=O)CCNC(=O)c1ccccc1F`, the cytotoxicity at 10 µM is 4.49%.

As for `CCn1ncc2c1C(COC)CN(Cc1ccc(C)o1)C2` (configuration not stated), the cytotoxicity at 10 µM was found to be 5.41%.

Consider `Cc1ccc(NC(=O)Cn2cc(I)cn2)cc1`, for which the cytotoxicity at 10 µM amounted to 9.06%.

In the case of `O=C1CC(c2ccc(C(=O)O)cc2)c2ncn(-c3cccnc3)c2N1` (configuration not stated), the cytotoxicity at 10 µM was -1.64%.

`CC1CCC(NS(=O)(=O)CC(=O)NC2(C(N)=O)CCCC2)CC1` (configuration not stated): the cytotoxicity at 10 µM is -4.12%.

For `NC(=O)NCCC(=O)N1CCC(c2cc(Cc3ccccc3)n[nH]2)CC1`, the cytotoxicity at 10 µM amounted to 1.5%.

With `O=C(c1cnccn1)N1CCc2onc(CN3CCCC3)c2C1`, the cytotoxicity at 10 µM worked out at 8.7%.

Take `CCCc1nc(CN(CC)C(=O)c2ccc3ncsc3c2)no1`: the cytotoxicity at 10 µM turned out to be 9.65%.

On to `CCOc1ccccc1CNC(=O)NCC(c1cnn(C)c1)N(C)C` (configuration not stated), for which the cytotoxicity at 10 µM amounted to 4.15%.

As to `CS(=O)(=O)CCSc1cccc(C#N)c1`, the cytotoxicity at 10 µM was -5.61%.

For the compound `O=C(Cc1ccc(S(=O)(=O)C(F)F)cc1)N1CCC1`, the cytotoxicity at 10 µM was -17%.

On to `Cc1cccc(C(C(=O)NCc2nc(-c3cccnc3)no2)N(C)C)c1` (configuration not stated), for which the cytotoxicity at 10 µM worked out at 6.45%.

In the case of `Cc1nnc(NC(=O)CN2CCCC2c2noc(C3CC3)n2)s1` (configuration not stated), the cytotoxicity at 10 µM worked out at 5.22%.

With `Cc1c(C(=O)N2CCC3(CCCNC3=O)C2)sc2nc[nH]c(=O)c12` (configuration not stated), the cytotoxicity at 10 µM is -10.7%.

For the compound `CCCC(NC(=O)c1ccccc1Br)c1nnn[nH]1` (configuration not stated), the cytotoxicity at 10 µM is -1.8%.

For the compound `O=C(CCC1CCCC1)N1CCCC(c2ncc3c(n2)CCNC3)C1` (configuration not stated), the cytotoxicity at 10 µM is -23%.

Take `N#Cc1cc(NC(=O)c2ccccn2)ccc1N1CCC(O)CC1`: the cytotoxicity at 10 µM came out at 0.73%.

As for `CS(=O)(=O)c1ccc(O[C@H]2COCCN(C(=O)c3ccno3)C2)cc1`, the cytotoxicity at 10 µM was 0.0962%.

On to `COc1ccc(OC)c(-c2nc(CN(C)Cc3nonc3C)c(C)o2)c1`, for which the cytotoxicity at 10 µM amounted to 13.5%.

As for `CCN(Cc1cnc(NCc2ccccc2)nc1)C1CCS(=O)(=O)C1` (configuration not stated), the cytotoxicity at 10 µM was -15.3%.

As to `COCCCNC(=O)c1nnsc1-c1ccccc1`, the cytotoxicity at 10 µM worked out at 5.09%.

For `CCN(CC)c1nc(C)cc(C(=O)Nc2ccc(Br)cc2)n1`, the cytotoxicity at 10 µM worked out at 6.46%.

Turning to `C=C1C(C)(C)[C@@H]2CC[C@]1(C(=O)N1CCC(n3cc(CO)nn3)CC1)C2`, the cytotoxicity at 10 µM is -7.73%.

For the compound `O=C1CCC2(CCN(Cc3ccc(F)cc3)CC2)N1CCN1CCCC1`, the cytotoxicity at 10 µM was -4.72%.

For the compound `Cc1cnn(CC2CCN(CC(O)CN3CCC(C)CC3)CC2)c1` (configuration not stated), the cytotoxicity at 10 µM was determined as 5.11%.

`COCCNCc1cc2cc(C)cc(C)c2[nH]c1=O`: the cytotoxicity at 10 µM was -2.13%.

As to `CCC(=O)N1CCN(c2cc(N(C)C)cnn2)CC1`, the cytotoxicity at 10 µM stood at 2%.

For `Cc1cnn(CC2CCCN2Cc2coc(-c3cccc(F)c3)n2)c1` (configuration not stated), the cytotoxicity at 10 µM amounted to 1.2%.

For the compound `Cc1ccccc1C(C(=O)NCCN1CCC(CO)CC1)N(C)C` (configuration not stated), the cytotoxicity at 10 µM was -4.5%.

Consider `Cc1nc(C)c(CN2CCOC[C@H](Oc3ccc(S(C)(=O)=O)cc3)C2)s1`, for which the cytotoxicity at 10 µM is 5.25%.

In the case of `O=C(NC1CCC1)C1=NOC2(CCN(Cc3ccccc3)C2)C1` (configuration not stated), the cytotoxicity at 10 µM was -97.6%.

`O=C1N(c2ccsc2)CCC12CCCN(CC1CC1)C2` (configuration not stated): the cytotoxicity at 10 µM is -79.4%.

As to `O=C(O)c1ccc(S(=O)(=O)Nc2cccc(CC(F)(F)F)c2)c(F)c1`, the cytotoxicity at 10 µM is -6.19%.

Consider `N#Cc1ccc(Cn2cncn2)c(F)c1`, for which the cytotoxicity at 10 µM was -1.49%.

As to `Cc1cc(N2CCN(C(=O)c3cccnc3)CC2)nc(C)n1`, the cytotoxicity at 10 µM amounted to 4.28%.

For `CC(NC(=O)N(C)C1CC1)c1ccc(Oc2cccnc2)c(F)c1` (configuration not stated), the cytotoxicity at 10 µM was -1.23%.

Regarding `O=C(Cc1ccccn1)N1CCN(C(=O)CC2CCCCC2)CC1`, the cytotoxicity at 10 µM worked out at 5.35%.

As to `Cc1nc(N2C[C@@H](CN3CCCN(C)CC3)[C@@H](CO)C2)c2ccsc2n1`, the cytotoxicity at 10 µM was -6.56%.

As to `CN(Cc1cscn1)C1CCCN(Cc2noc(C3CC3)n2)C1` (configuration not stated), the cytotoxicity at 10 µM was -2.77%.

Consider `O=C1CCCN1Cc1nnc2n1CCN(Cc1ccco1)C2`, for which the cytotoxicity at 10 µM was 0.686%.

For `CN1CC(C(=O)NCc2cccnc2-n2cccn2)CC1=O` (configuration not stated), the cytotoxicity at 10 µM is -6.18%.

Regarding `O=C(Nc1cc[nH]n1)c1ccc(COCC(F)(F)F)cc1`, the cytotoxicity at 10 µM was -7.46%.

With `COc1ccc(OC)c(Sc2ncccc2C(=O)N(C)CCC#N)c1`, the cytotoxicity at 10 µM came to 13.3%.

With `COCC1CN(Cc2cc(C)on2)Cc2cn(CC3CC3)nc21` (configuration not stated), the cytotoxicity at 10 µM was 8.91%.

For the compound `c1ncn(CC2CN(Cc3csc(C4CCCC4)n3)CCO2)n1` (configuration not stated), the cytotoxicity at 10 µM was -8.55%.

`CCc1ccc(CN2C[C@@H](C(=O)O)[C@H](c3ccccc3OC)C2)o1`: the cytotoxicity at 10 µM is -13.9%.

For `CCCn1cc(C(=O)NCCc2ccncc2)c(C)n1`, the cytotoxicity at 10 µM is 11.2%.

For `CC(c1ccccc1)N(C)C(=O)CN1CCCc2cc(F)cc(F)c21` (configuration not stated), the cytotoxicity at 10 µM is 27.3%.

`O=C(CSc1nnc[nH]1)NCc1sccc1Br`: the cytotoxicity at 10 µM worked out at 0.388%.
